Results taken from article PMC5817915 (European journal of medicinal chemistry, 2017).
Where a name gives a salt, the structure may show the parent alone.

Legend:
[1] = biological target: PTPRZ1 (Homo sapiens, UniProt P23471); assay: In vitro dephosphorylation assay, phosphate sensor reagent, p-NPP substrate; format: biochemical; settings: for inhibition at 1 µM: read-out: inhibition of the phosphatase activity of PTPRZ1
Method in brief: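 Single-concentration screen: human recombinant PTPRZ1 (0.1 μM) incubated with test compound at 1.0 μM and p-NPP substrate. Phosphate release was detected with a phosphate sensor reagent by fluorescence (excitation 430 nm, emission 450 nm) and expressed as percent inhibition of phosphatase activity.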

[2] = tested on: HeLa cells; assay: Total tyrosine phosphorylation ELISA; format: cell-based; settings: at any of 0.1, 1.0 and 10.0 μM
Method in brief: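 HeLa cells in RPMI-1640 with 10% FBS were seeded at 2 × 10^4 cells/well in triplicate and serum-starved 24 h. They were then treated 10 min with test compound at 0.1, 1.0 or 10.0 μM, with 0.25% DMSO as vehicle control and EGF (50 ng/mL, 10 min) as positive control. Total phosphotyrosine was measured with a tyrosine phosphorylation ELISA kit and compared with vehicle.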

[3] = biological target: T1, PTP1B (Homo sapiens, UniProt P18031); assay: In vitro dephosphorylation assay, phosphate sensor reagent, p-NPP substrate; format: biochemical; settings: from IC50 values of Table 2
T1 sequence (P18031 1-435): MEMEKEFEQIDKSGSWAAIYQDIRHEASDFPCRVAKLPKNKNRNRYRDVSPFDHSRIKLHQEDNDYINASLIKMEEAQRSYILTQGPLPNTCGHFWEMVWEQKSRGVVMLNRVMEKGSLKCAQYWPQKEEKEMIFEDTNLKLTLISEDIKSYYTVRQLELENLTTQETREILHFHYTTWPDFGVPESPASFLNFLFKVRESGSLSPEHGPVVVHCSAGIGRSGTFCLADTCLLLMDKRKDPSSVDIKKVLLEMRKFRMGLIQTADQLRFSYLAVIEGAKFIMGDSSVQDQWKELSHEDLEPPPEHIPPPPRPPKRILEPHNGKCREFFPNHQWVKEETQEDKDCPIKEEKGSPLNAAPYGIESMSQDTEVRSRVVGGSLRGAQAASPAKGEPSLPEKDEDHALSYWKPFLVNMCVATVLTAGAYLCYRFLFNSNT
Method in brief: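 Human recombinant PTPRZ1 and PTP1B, each at 0.1 μM, tested against test compound at 0.001–100 μM with p-NPP as substrate. Released inorganic phosphate was detected with a phosphate sensor reagent as a fluorescence increase (excitation 430 nm, emission 450 nm). IC50 values were calculated for each enzyme, and selectivity was judged by comparing the PTPRZ1 and PTP1B IC50s.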

[4] = In vivo permeability study, GC-MS detection in plasma and brain; settings: mice, 1h post-gavage, 60 mg/kg
Method in brief: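 Mice were dosed by oral gavage at 60 mg/kg and killed 1 h later; brain and plasma were collected. Brain (50–100 mg) was bead-homogenised in ethyl acetate, then the supernatant was dried and taken up in heptane. Plasma (100 μL) was precipitated with 3 volumes of cold methanol at -2 °C for 20 min, dried and reconstituted in heptane. Samples were analysed by GC-MS (EI 70 eV), quantifying the extracted ion at m/z 191.0137 (LOQ ~70 ng/mL).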

[5] = tested on: alcohol-induced reward; settings: mice; cited from earlier work
[6] = tested on: TrkA (Tyr490); assay: Western blot of TrkA phosphorylation in SH-SY5Y cells; format: cell-based, human; settings: SH-SY5Y cells, 1.0, 5.0 and 10.0 μM, 20 minutes
Method in brief: (§1)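 Human SH-SY5Y cells, grown in EMEM/F12 (1:1) with 10% FBS at 37 °C and 5% CO2, were switched to serum-free medium just before treatment. They were then exposed to test compound (1.0, 5.0, 10.0 μM) or DMSO vehicle for 20 min and lysed in Tris-HCl pH 7.5/Triton buffer with phosphatase and protease inhibitors. Lysate (20 μg protein) was run on SDS-PAGE and blotted to PVDF. Blots were probed for phospho-TrkA (Y490) or phospho-ALK (Y1278), reprobed for total TrkA or ALK, and detected by ECL. Densitometry data are mean ± S.E.M., analysed by one-way ANOVA with Tukey post-hoc.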

[7] = tested on: PC12 cells; assay: Amphetamine-induced toxicity, cell viability by MTT; format: cell-based, Rat; settings: amphetamine 1 mM, compound 1.0 μM, 24 hours
Method in brief: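 Rat PC12 cells grown in RPMI-1640 with 10% FBS, seeded at 10^4 cells/well, then co-incubated with amphetamine (1.0 mM) and test compound (1.0 μM). For MTT, cells were PBS-washed and given fresh medium with MTT (5 mg/mL stock) for 4 h. Formazan was dissolved in DMSO with 10 min shaking at RT, and absorbance read at 570 nm. Data are mean ± S.E.M., analysed by one-way ANOVA with Tukey post-hoc.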

[8] = tested on: ALK (Tyr1278); assay: Western blot of ALK phosphorylation in SH-SY5Y cells; format: cell-based, human; settings: SH-SY5Y cells, 1.0, 5.0 and 10.0 μM, 20 minutes
Method in brief: as §1

Sequence of PTPRZ1 (P23471 25-2315): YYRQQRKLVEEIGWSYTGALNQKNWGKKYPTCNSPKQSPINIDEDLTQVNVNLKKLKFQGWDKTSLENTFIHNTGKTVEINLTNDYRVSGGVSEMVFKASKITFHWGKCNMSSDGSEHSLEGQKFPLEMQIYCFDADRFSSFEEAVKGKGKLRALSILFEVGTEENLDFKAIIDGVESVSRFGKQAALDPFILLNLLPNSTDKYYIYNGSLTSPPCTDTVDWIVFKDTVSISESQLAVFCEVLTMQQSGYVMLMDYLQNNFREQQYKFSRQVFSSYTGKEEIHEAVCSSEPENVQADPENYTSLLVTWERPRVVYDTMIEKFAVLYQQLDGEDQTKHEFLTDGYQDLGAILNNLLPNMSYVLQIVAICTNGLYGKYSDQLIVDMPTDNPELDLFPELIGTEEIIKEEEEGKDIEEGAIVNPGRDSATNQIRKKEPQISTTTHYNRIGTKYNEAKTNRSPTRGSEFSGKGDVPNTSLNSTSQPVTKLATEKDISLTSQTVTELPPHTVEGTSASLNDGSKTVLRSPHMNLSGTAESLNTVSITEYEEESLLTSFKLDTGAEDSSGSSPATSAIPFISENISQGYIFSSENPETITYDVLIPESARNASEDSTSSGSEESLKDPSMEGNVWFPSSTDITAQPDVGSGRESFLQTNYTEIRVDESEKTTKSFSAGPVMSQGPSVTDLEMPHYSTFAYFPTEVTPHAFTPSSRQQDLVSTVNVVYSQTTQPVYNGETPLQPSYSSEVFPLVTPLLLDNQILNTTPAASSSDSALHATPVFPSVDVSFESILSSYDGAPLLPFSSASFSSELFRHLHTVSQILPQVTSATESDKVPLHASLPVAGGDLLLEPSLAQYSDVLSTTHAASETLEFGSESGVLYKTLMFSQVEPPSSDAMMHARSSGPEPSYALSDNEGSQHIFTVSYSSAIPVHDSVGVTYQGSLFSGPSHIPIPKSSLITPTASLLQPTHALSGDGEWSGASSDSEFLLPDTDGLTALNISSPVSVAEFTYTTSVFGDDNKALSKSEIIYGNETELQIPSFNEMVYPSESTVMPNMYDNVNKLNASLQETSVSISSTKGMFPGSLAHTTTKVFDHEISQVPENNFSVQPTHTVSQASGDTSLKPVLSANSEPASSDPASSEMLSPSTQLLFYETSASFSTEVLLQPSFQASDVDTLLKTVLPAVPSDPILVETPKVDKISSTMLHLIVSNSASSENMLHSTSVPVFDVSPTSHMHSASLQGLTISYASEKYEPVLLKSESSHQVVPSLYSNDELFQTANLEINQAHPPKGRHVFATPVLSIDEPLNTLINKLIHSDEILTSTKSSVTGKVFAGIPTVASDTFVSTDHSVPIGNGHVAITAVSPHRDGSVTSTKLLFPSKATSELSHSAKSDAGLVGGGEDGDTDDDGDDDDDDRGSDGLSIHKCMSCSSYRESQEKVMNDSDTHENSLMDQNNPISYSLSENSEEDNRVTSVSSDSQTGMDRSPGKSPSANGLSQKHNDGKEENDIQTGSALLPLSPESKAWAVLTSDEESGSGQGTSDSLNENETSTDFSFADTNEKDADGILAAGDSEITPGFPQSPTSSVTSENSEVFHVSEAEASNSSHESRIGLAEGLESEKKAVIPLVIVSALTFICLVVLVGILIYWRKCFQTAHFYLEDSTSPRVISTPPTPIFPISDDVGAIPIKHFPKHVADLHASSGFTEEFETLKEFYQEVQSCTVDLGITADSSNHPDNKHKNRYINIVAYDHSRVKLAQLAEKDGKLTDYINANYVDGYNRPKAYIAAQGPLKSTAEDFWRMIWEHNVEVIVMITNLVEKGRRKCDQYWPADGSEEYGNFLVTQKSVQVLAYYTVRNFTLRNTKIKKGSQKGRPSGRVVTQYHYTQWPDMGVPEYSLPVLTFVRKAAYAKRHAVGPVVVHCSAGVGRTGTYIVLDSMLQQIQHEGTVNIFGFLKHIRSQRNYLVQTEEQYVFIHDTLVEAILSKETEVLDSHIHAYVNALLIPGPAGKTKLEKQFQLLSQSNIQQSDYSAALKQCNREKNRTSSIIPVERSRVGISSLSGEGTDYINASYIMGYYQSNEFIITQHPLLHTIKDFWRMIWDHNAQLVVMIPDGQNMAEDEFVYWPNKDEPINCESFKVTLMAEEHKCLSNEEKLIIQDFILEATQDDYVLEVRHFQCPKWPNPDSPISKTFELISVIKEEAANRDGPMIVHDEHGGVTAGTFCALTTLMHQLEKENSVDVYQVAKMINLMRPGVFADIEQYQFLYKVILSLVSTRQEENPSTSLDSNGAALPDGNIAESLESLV

| Compound | selectivity PTPRZ1 versus PTP1B [3] | inhibition at 1 µM [1] [%] | increase of Phospho-Tyr levels [2] [%] | also measured |
| --- | --- | --- | --- | --- |
| O=S(=O)(c1ccc(COc2ccc(S(=O)(=O)C(F)(F)F)cc2)cc1)C(F)(F)F [compound 1, 1-((Trifluoromethyl)sulfonyl)-4-((4-((trifluoromethyl)sulfonyl)benzyl)oxy)benzene, reference compound] |  |  |  | PTPRZ1 phosphatase activity inhibition [1]: failed to inhibit PTPRZ1 phosphatase activity |
| FC(F)(F)Sc1ccc(NCc2ccccc2)cc1 [12d, N-benzyl-4-((trifluoromethyl)thio)aniline] |  | ≥ 10 | ≥ 10 |  |
| FC(F)(F)Sc1ccc(CN(Cc2ccc(SC(F)(F)F)cc2)Cc2ccc(SC(F)(F)F)cc2)cc1 [compound 13, tris(4-((trifluoromethyl)thio)benzyl)amine] |  |  | ≥ 10 |  |
| O=C(Cc1ccc(S(=O)(=O)C(F)(F)F)cc1)Nc1ccc(S(=O)(=O)C(F)(F)F)cc1 [5b, N,2-bis(4-((trifluoromethyl)sulfonyl)phenyl)acetamide] |  | ≥ 10 |  |  |

Continued, in another order:

| selectivity PTPRZ1 versus PTP1B [3] | inhibition at 1 µM [1] [%] | Compound | increase of Phospho-Tyr levels [2] [%] | also measured |
| --- | --- | --- | --- | --- |
| strongly and selectively inhibit PTPRZ1 | ≥ 10 | FC(F)(F)Sc1ccc(COc2ccc(SC(F)(F)F)cc2)cc1 [10a, (Trifluoromethyl)(4-((4-((trifluoromethyl)thio)benzyl)oxy)phenyl)sulfane] | ≥ 10 | ability to cross the BBB [4]: can cross the BBB; effect on alcohol-induced reward [5]: completely blocked alcohol-induced reward in mice; increase of tyrosine phosphorylation of TrkA [6]: 2–3 fold; effect on amphetamine-induced loss of PC12 cell viability [7]: significantly prevented amphetamine-induced loss of PC12 cell viability |
| remarkable selectivity against PTP1B |  | O=C(Cc1ccc(SC(F)(F)F)cc1)NCc1ccc(SC(F)(F)F)cc1 [4c, N-(4-((Trifluoromethyl)thio)benzyl)-2-(4-((trifluoromethyl)thio)phenyl)acetamide] |  |  |
| strongly and selectively inhibit PTPRZ1 | ≥ 10 | FC(F)(F)Sc1ccc(CNCc2ccc(SC(F)(F)F)cc2)cc1 [12b, Bis(4-((trifluoromethyl)thio)benzyl)amine hydrochloride] |  | increase in phosphorylation of ALK 140 kDa isoform [8]: 2 fold; increase of tyrosine phosphorylation of TrkA [6]: 2–3 fold; effect on amphetamine-induced loss of PC12 cell viability [7]: the same trend was observed |
